For two molecules, IC50 and viability results are on record in ChEMBL document CHEMBL3286120, “Design and synthesis of novel soluble 2,5-diketopiperazine derivatives as potential anticancer agents” (Eur J Med Chem, 2014).

The first assay concerns NCI-H1975. In words: Cytotoxicity against human NCI-H1975 cells assessed as reduction in cell viability after 72 hrs by CCK8 assay. It is filed as functional, cell-based. Conditions: Homo sapiens, NCI-H1975, 72 h; read-out: IC50. Put shortly:
(§1)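 Cells kept in RPMI or DMEM with 10% FBS and 1% penicillin/streptomycin at 37 °C in 5% CO2. Seeded at 400-800 cells/well in 384-well plates and exposed to varying compound concentrations, with solution-only control, for 72 h. CCK8 reagent added, then absorbance read at 450 nm. Plinabulin and TSA were positive controls. Mean SD of three experiments.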
A general note: Tetrazolium assays rely on reduction of a dye to a coloured formazan, in cell work by metabolically active cells.
What is called IC50 is the concentration at which inhibition is half-maximal. Turning to `C=CCn1c(=O)/c(=C\c2cccc(Cl)c2Cl)[nH]c(=O)/c1=C\c1ccccc1OC`, the IC50 is 4500 nM.

For the molecule `CC(/C=C/C(=O)NO)=C\[C@@H](C)C(=O)c1ccc(N(C)C)cc1` [TRICHOSTATIN], the IC50 amounted to 210 nM.

The subject of the next assay is U-937. In words: Cytotoxicity against human U937 cells assessed as reduction in cell viability after 72 hrs by CCK8 assay. It is filed as functional, cell-based. Conditions: Homo sapiens, U-937, 72 h; read-out: IC50. Put shortly: as §1
Turning to `C=CCn1c(=O)/c(=C\c2cccc(Cl)c2Cl)[nH]c(=O)/c1=C\c1ccccc1OC`, the IC50 came to 500 nM.

For `CC(/C=C/C(=O)NO)=C\[C@@H](C)C(=O)c1ccc(N(C)C)cc1` [TRICHOSTATIN], the IC50 is 100 nM.

For another assay, the system named is U-937. As to the kind of experiment: Cytotoxicity against human U937 cells assessed as viable cells at 10 uM after 24 hrs by CCK8 assay relative to control. It is filed as functional. Conditions: U-937, 24 h, read-out: Activity. Put shortly: (§2)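 Viability of U937, K562 and H1975 cells cultured in RPMI or DMEM with 10% FBS and 1% penicillin/streptomycin at 37 °C in 5% CO2. Cells treated at two fixed concentrations (5 or 10) for 24 or 48 h. Viable cells measured by CCK8 and expressed relative to control. Mean SD of three experiments.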
As for `C=CCn1c(=O)/c(=C\c2cccc(Cl)c2Cl)[nH]c(=O)/c1=C\c1ccccc1OC`, the viability at 10 µM stood at 8.7%.

Tested on in another assay: not listed separately
In words: Cytotoxicity against human HuH7 cells assessed as reduction in cell viability after 72 hrs by CCK8 assay. It is filed as functional, cell-based, Huh-7. Conditions: Homo sapiens, Huh-7, 72 h; read-out: IC50. Put shortly:
as §1
For the molecule `C=CCn1c(=O)/c(=C\c2cccc(Cl)c2Cl)[nH]c(=O)/c1=C\c1ccccc1OC`, the concentration for half-maximal inhibition (IC50) turned out to be 1200 nM.

With `CC(/C=C/C(=O)NO)=C\[C@@H](C)C(=O)c1ccc(N(C)C)cc1` [TRICHOSTATIN], the IC50 was 100 nM.

For a further assay, the system named is HeLa. As to the kind of experiment: Cytotoxicity against human HeLa cells assessed as reduction in cell viability after 72 hrs by CCK8 assay. It is filed as functional, cell-based. Conditions: Homo sapiens, HeLa, 72 h; read-out: IC50. Put shortly: as §1
Consider `C=CCn1c(=O)/c(=C\c2cccc(Cl)c2Cl)[nH]c(=O)/c1=C\c1ccccc1OC`, for which the half-inhibitory concentration (IC50) stood at 1600 nM.

Take `CC(/C=C/C(=O)NO)=C\[C@@H](C)C(=O)c1ccc(N(C)C)cc1` [TRICHOSTATIN]: the IC50 turned out to be 110 nM.

In another assay the test system is NCI-H1975. As to the kind of experiment: Cytotoxicity against human NCI-H1975 cells assessed as viable cells at 10 uM after 48 hrs by CCK8 assay relative to control. It is filed as functional. Conditions: NCI-H1975, 48 h, read-out: Activity. Put shortly: as §2
As for `C=CCn1c(=O)/c(=C\c2cccc(Cl)c2Cl)[nH]c(=O)/c1=C\c1ccccc1OC`, the viability at 10 µM was found to be 42.6%.

The next assay relates to U-937. As to the kind of experiment: Cytotoxicity against human U937 cells assessed as viable cells at 10 uM after 48 hrs by CCK8 assay relative to control. It is filed as functional. The settings on record: U-937, 48 h, read-out: Activity. Put shortly:
as §2
Consider `C=CCn1c(=O)/c(=C\c2cccc(Cl)c2Cl)[nH]c(=O)/c1=C\c1ccccc1OC`, for which the viability at 10 µM amounted to 1.3%.

The test system of another assay is K562. As to the kind of experiment: Cytotoxicity against human K562 cells assessed as viable cells at 5 uM after 48 hrs by CCK8 assay relative to control. The settings on record: K562, 48 h, read-out: Activity. It is filed as functional. The gist of the method: as §2
Regarding `C=CCn1c(=O)/c(=C\c2cccc(Cl)c2Cl)[nH]c(=O)/c1=C\c1ccccc1OC`, the viability at 5 µM is 24.2%.

In the next assay the test system is MCF7. As to the kind of experiment: Cytotoxicity against human MCF7 cells assessed as reduction in cell viability after 72 hrs by CCK8 assay. It is filed as functional, cell-based. Conditions: Homo sapiens, MCF7, 72 h; read-out: IC50. Put shortly: as §1
Regarding `C=CCn1c(=O)/c(=C\c2cccc(Cl)c2Cl)[nH]c(=O)/c1=C\c1ccccc1OC`, the IC50 was found to be 2100 nM.

Regarding `CC(/C=C/C(=O)NO)=C\[C@@H](C)C(=O)c1ccc(N(C)C)cc1` [TRICHOSTATIN], the IC50 is 60 nM.

Another assay has as its system K562. In words: Cytotoxicity against human K562 cells assessed as reduction in cell viability after 72 hrs by CCK8 assay. Conditions: Homo sapiens, K562, 72 h; read-out: IC50. It is filed as functional, cell-based. The gist of the method: as §1
`C=CCn1c(=O)/c(=C\c2cccc(Cl)c2Cl)[nH]c(=O)/c1=C\c1ccccc1OC`: the IC50 worked out at 900 nM.

With `CC(/C=C/C(=O)NO)=C\[C@@H](C)C(=O)c1ccc(N(C)C)cc1` [TRICHOSTATIN], the IC50 turned out to be 410 nM.

The next assay deals with U-937. As to the kind of experiment: Cytotoxicity against human U937 cells assessed as viable cells at 5 uM after 24 hrs by CCK8 assay relative to control. It is filed as functional. Conditions: U-937, 24 h, read-out: Activity. The gist of the method: as §2
With `C=CCn1c(=O)/c(=C\c2cccc(Cl)c2Cl)[nH]c(=O)/c1=C\c1ccccc1OC`, the viability at 5 µM was found to be 7%.

The test system of the next assay is NCI-H1975. As to the kind of experiment: Cytotoxicity against human NCI-H1975 cells assessed as viable cells at 5 uM after 24 hrs by CCK8 assay relative to control. It is filed as functional. The settings on record: NCI-H1975, 24 h, read-out: Activity. The gist of the method:
as §2
With `C=CCn1c(=O)/c(=C\c2cccc(Cl)c2Cl)[nH]c(=O)/c1=C\c1ccccc1OC`, the viability at 5 µM was determined as 107%.

In a further assay the test system is K562. As to the kind of experiment: Cytotoxicity against human K562 cells assessed as viable cells at 10 uM after 48 hrs by CCK8 assay relative to control. It is filed as functional. Conditions: K562, 48 h, read-out: Activity. The gist of the method: as §2
With `C=CCn1c(=O)/c(=C\c2cccc(Cl)c2Cl)[nH]c(=O)/c1=C\c1ccccc1OC`, the viability at 10 µM turned out to be 14.9%.

In the next assay the test system is NCI-H1975. As to the kind of experiment: Cytotoxicity against human NCI-H1975 cells assessed as viable cells at 5 uM after 48 hrs by CCK8 assay relative to control. It is filed as functional. The settings on record: NCI-H1975, 48 h, read-out: Activity. Put shortly:
as §2
Take `C=CCn1c(=O)/c(=C\c2cccc(Cl)c2Cl)[nH]c(=O)/c1=C\c1ccccc1OC`: the viability at 5 µM is 42.7%.

Another assay concerns K562. In words: Cytotoxicity against human K562 cells assessed as viable cells at 10 uM after 24 hrs by CCK8 assay relative to control. It is filed as functional. Conditions: K562, 24 h, read-out: Activity. The gist of the method:
as §2
For the molecule `C=CCn1c(=O)/c(=C\c2cccc(Cl)c2Cl)[nH]c(=O)/c1=C\c1ccccc1OC`, the viability at 10 µM amounted to 103%.

Another assay has as its system HL-60. In words: Cytotoxicity against human HL60 cells assessed as reduction in cell viability after 72 hrs by CCK8 assay. The settings on record: Homo sapiens, HL-60, 72 h; read-out: IC50. It is filed as functional, cell-based. Put shortly:
as §1
For `C=CCn1c(=O)/c(=C\c2cccc(Cl)c2Cl)[nH]c(=O)/c1=C\c1ccccc1OC`, the concentration for half-maximal inhibition (IC50) came out at 2000 nM.

As to `CC(/C=C/C(=O)NO)=C\[C@@H](C)C(=O)c1ccc(N(C)C)cc1` [TRICHOSTATIN], the IC50 amounted to 80 nM.

Another assay relates to NCI-H1975. As to the kind of experiment: Cytotoxicity against human NCI-H1975 cells assessed as viable cells at 10 uM after 24 hrs by CCK8 assay relative to control. It is filed as functional. The settings on record: NCI-H1975, 24 h, read-out: Activity. Put shortly:
as §2
As to `C=CCn1c(=O)/c(=C\c2cccc(Cl)c2Cl)[nH]c(=O)/c1=C\c1ccccc1OC`, the viability at 10 µM stood at 98.9%.

A further assay concerns U-937. As to the kind of experiment: Cytotoxicity against human U937 cells assessed as viable cells at 5 uM after 48 hrs by CCK8 assay relative to control. It is filed as functional. Conditions: U-937, 48 h, read-out: Activity. The gist of the method: as §2
For `C=CCn1c(=O)/c(=C\c2cccc(Cl)c2Cl)[nH]c(=O)/c1=C\c1ccccc1OC`, the viability at 5 µM came to 0.9%.

Another assay relates to K562. As to the kind of experiment: Cytotoxicity against human K562 cells assessed as viable cells at 5 uM after 24 hrs by CCK8 assay relative to control. It is filed as functional. The settings on record: K562, 24 h, read-out: Activity. The gist of the method: as §2
With `C=CCn1c(=O)/c(=C\c2cccc(Cl)c2Cl)[nH]c(=O)/c1=C\c1ccccc1OC`, the viability at 5 µM turned out to be 104%.

A further assay deals with MOLT-4. In words: Cytotoxicity against human MOLT4 cells assessed as reduction in cell viability after 72 hrs by CCK8 assay. It is filed as functional, cell-based. The settings on record: Homo sapiens, MOLT-4, 72 h; read-out: IC50. The gist of the method:
as §1
With `C=CCn1c(=O)/c(=C\c2cccc(Cl)c2Cl)[nH]c(=O)/c1=C\c1ccccc1OC`, the IC50 came to 1200 nM.

Turning to `CC(/C=C/C(=O)NO)=C\[C@@H](C)C(=O)c1ccc(N(C)C)cc1` [TRICHOSTATIN], the IC50 came out at 30 nM.

The subject of the next assay is A549. In words: Cytotoxicity against human A549 cells assessed as reduction in cell viability after 72 hrs by CCK8 assay. It is filed as functional, cell-based. Conditions: Homo sapiens, A549, 72 h; read-out: IC50. Put shortly:
as §1
`C=CCn1c(=O)/c(=C\c2cccc(Cl)c2Cl)[nH]c(=O)/c1=C\c1ccccc1OC`: the IC50 was 2300 nM.

In the case of `CC(/C=C/C(=O)NO)=C\[C@@H](C)C(=O)c1ccc(N(C)C)cc1` [TRICHOSTATIN], the IC50 is 50 nM.

Tested on in a further assay: not listed separately
In words: Cytotoxicity against human BGC823 cells assessed as reduction in cell viability after 72 hrs by CCK8 assay. The settings on record: Homo sapiens, BGC-823, 72 h; read-out: IC50. It is filed as functional, cell-based, BGC-823. Put shortly: as §1
As to `C=CCn1c(=O)/c(=C\c2cccc(Cl)c2Cl)[nH]c(=O)/c1=C\c1ccccc1OC`, the IC50 came to 2200 nM.

For `CC(/C=C/C(=O)NO)=C\[C@@H](C)C(=O)c1ccc(N(C)C)cc1` [TRICHOSTATIN], the IC50 came to 80 nM.
